Experiments:
KB [1] = test: Antiproliferative SRB assay, KB; type: cell-based, human; details: positive control
Summary of the method: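 Human nasopharyngeal epidermoid carcinoma KB cells, tested in a panel with A-549, P-gp-expressing KBVIN and DU145 lines. Cytotoxicity was read by the sulforhodamine B (SRB) method, with a reference compound run alongside. GI50 is the molar drug concentration causing 50% tumor cell growth inhibition.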

KB [2] = details: prior hit; cited from earlier work
DU145 = details: read-out: GI50, DU145, prior hit; cited from earlier work
A549 = details: read-out: GI50, A549, prior hit; cited from earlier work

Row | GI50 ± SD, KB (KB [1]) | GI50 ± SD, KB (KB [1]; listed as paclitaxel) | SMILES | GI50, KB (KB [2]) | GI50 (DU145) | GI50 (A549)
1 | 0.00777 ± 0.00084 µM | 0.008 µM | CC(=O)O[C@H]1C(=O)[C@@]2(C)[C@H]([C@H](OC(=O)c3ccccc3)[C@]3(O)C[C@H](OC(=O)[C@H](O)[C@@H](NC(=O)c4ccccc4)c4ccccc4)C(C)=C1C3(C)C)[C@]1(OC(C)=O)CO[C@@H]1C[C@@H]2O [Paclitaxel] | – | – | –
2 | – | – | COc1ccc(Nc2nc(Cl)ccc2[N+](=O)[O-])cc1 [1a, 6-chloro-N-(4-methoxyphenyl)-3-nitropyridin-2-amine] | 7.19 µM | 3.83 µM | 13.5 µM
